Results: PubChem BioAssay AID602134 (Broad Institute, 2011)
Activity calls are given as the source filed them.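 How the source made its calls: active means falling transferrin uptake with a fitted half-maximal potency at or below twice the top valid tested dose; inconclusive means flat fit with a 30 to 70% drop, or poor fit; inactive means the rest.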

experiment: transferrin receptor uptake blockade – imaging, Alexa594-transferrin, dry powder, selectivity assay for SR-BI HDL uptake inhibitor project, dose response (AID 602134); settings: mSR-BI cells; series mostly up to 35 µM
Summary of the method: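 Assay system: mSR-BI cells; buffer or medium: serum-free DMEM with 1% BSA after serum wash; reagent: Alexa-594 transferrin, 30 µg/mL; times: 30 min transferrin exposure, 37 °C; signal: fluorescence imaging, Alexa-594 and DAPI; evaluation: normalized percent of cells with above-threshold perinuclear transferrin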

outcome, inactive:
CCCCCCC1CCC/C1=N\NC(N)=S (configuration not stated), CCC(=O)N1CCc2cc(-c3csc(NC(=O)c4ccc(F)c(OC)c4)n3)ccc21, COCC(=O)N1CCc2cc(-c3csc(NC(=O)c4cc(OC)cc(OC)c4)n3)ccc21, CCNC(=O)N1CCc2cc(-c3csc(NC(=O)c4cc(OC)cc(OC)c4)n3)ccc21, COc1cc(OC)cc(C(=O)Nc2nc(-c3ccc4c(c3)CCN4C(=O)CN(C)C)cs2)c1, COc1ccc(-c2cc(CC(=O)N(C3CCCCC3)C(C)C(=O)NC3CCCC3)no2)cc1OC (configuration not stated), C[C@@H]1CN([C@H](C)CO)C(=O)c2cc(NC(=O)Cc3cn(C)c4ccccc34)ccc2O[C@H]1CN(C)S(=O)(=O)c1ccc(Cl)cc1, CC(=O)N1CCc2cc(-c3nc(NC(=O)c4cccc(OC(F)(F)F)c4)sc3C)ccc21, C[C@H](C(=O)NC1CCCC1)N(C(=O)Cn1nnc(-c2ccc3c(c2)OCO3)n1)C1CCCCC1, COc1c(NC(=O)C(=O)c2ccc(OCCN3CCOCC3)c3ccccc23)cc(C(C)(C)C)cc1NS(C)(=O)=O, CCC(=O)N1CCc2cc(-c3csc(NC(=O)c4cccc(OC)c4)n3)ccc21, CCC(=O)N1CC(C)(C)c2cc(-c3csc(NC(=O)c4cc(OC)cc(OC)c4)n3)ccc21
